Experimental data: ChEMBL document CHEMBL5724801, “EUbOPEN Chemogenomics Library - Multiplex” (2024)
Several values for one entry are separate records, joined by “and”; a condition that tells them apart may be missing. Identical values can stand only once.

System: U2OS
Assay: Multiplex assay against U2OS
Assay type: toxicity, cell-based
Conditions: human
Method in brief: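 Four dyes were applied at seeding to live cells: Hoechst33342, BioTracker Green Microtubule Cytoskeleton Dye, MitoTracker Red and Annexin V Alexa Fluor 680. Imaging after compound addition used a CQ1 microscope at 37°C and 5% CO2. CellPathfinder machine-learning gating then sorted cells into Hoechst high-intensity objects or normal cells, normal cells into healthy, pyknosed or fragmented nuclei, and pyknosed cells into mitotic or apoptotic, with tubulin, mitochondrial-mass and membrane-permeability phenotypes given as per cents of healthy-nucleus cells.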

[1] = 12 h, 1 µM, compound concentration 1 uM
[2] = 12 h, 10 µM, compound concentration 10 uM
[3] = 24 h, 1 µM, compound concentration 1 uM
[4] = 24 h, 10 µM, compound concentration 10 uM
[5] = 48 h, 1 µM, compound concentration 1 uM
[6] = 48 h, 10 µM, compound concentration 10 uM

Cn1cnc(-c2cnc(O[C@H]3CCN(C(=O)Cc4ccc(OC(F)(F)F)cc4)C[C@H]3F)c(C(N)=O)c2)c1
Population Apoptotic (%) [1]: 46.88% and 25% | Population Healthy Nuclei (%) [1]: 91.05% and 84.18% | Population Hoechst High Intensity Objects (%) [1]: 0% | Population Mitotic Cells (%) [1]: 53.12% and 75% | Population Normal (%) [1]: 100% | Population Pyknosed Nuclei (%) [1]: 8.42% and 13.56% | Population Apoptotic (%) [2]: 38.46% and 23.33% | Population Healthy Nuclei (%) [2]: 82.47% and 74.67% | Population Hoechst High Intensity Objects (%) [2]: 0.26% and 0% | Population Mitotic Cells (%) [2]: 61.54% and 76.67% | Population Normal (%) [2]: 99.74% and 100% | Population Pyknosed Nuclei (%) [2]: 16.75% and 20% | Population Apoptotic (%) [3]: 37.74% and 45.16% | Population Healthy Nuclei (%) [3]: 89.71% and 85.37% | Population Hoechst High Intensity Objects (%) [3]: 0.17% and 0% | Population Mitotic Cells (%) [3]: 62.26% and 54.84% | Population Normal (%) [3]: 99.83% and 100% | Population Pyknosed Nuclei (%) [3]: 9.09% and 12.6% | Population Apoptotic (%) [4]: 46.15% and 28.21% | Population Healthy Nuclei (%) [4]: 86.69% and 75.26% | Population Hoechst High Intensity Objects (%) [4]: 0% and 0.51% | Population Mitotic Cells (%) [4]: 53.85% and 71.79% | Population Normal (%) [4]: 100% and 99.49% | Population Pyknosed Nuclei (%) [4]: 12.36% and 20.1% | Population Apoptotic (%) [5]: 32.56% and 44.19% | Population Healthy Nuclei (%) [5]: 89.01% and 86.44% | Population Hoechst High Intensity Objects (%) [5]: 0% and 0.24% | Population Mitotic Cells (%) [5]: 67.44% and 55.81% | Population Normal (%) [5]: 100% and 99.76% | Population Pyknosed Nuclei (%) [5]: 7.88% and 10.41% | Population Apoptotic (%) [6]: 53.41% and 48.57% | Population Healthy Nuclei (%) [6]: 86.7% and 85.71% | Population Hoechst High Intensity Objects (%) [6]: 0% | Population Mitotic Cells (%) [6]: 46.59% and 51.43% | Population Normal (%) [6]: 100% | Population Pyknosed Nuclei (%) [6]: 9.51% and 11.63%

Cl.Cl.N#Cc1ccc(O[C@@H]2c3ccccc3C[C@H]2N2CCC[C@@H](N)C2)c(Cl)c1
Population Apoptotic (%) [1]: 27.27% and 23.68% | Population Fragmented Nuclei (%) [1]: 3.65% and 1.32% | Population Healthy Nuclei (%) [1]: 79.64% and 73.51% | Population Hoechst High Intensity Objects (%) [1]: 0% | Population Membrane Permeable-Phenotype (%) [1]: 24.05% and 54.05% | Population Mitotic Cells (%) [1]: 72.73% and 76.32% | Population Normal (%) [1]: 100% | Population Pyknosed Nuclei (%) [1]: 16.72% and 25.17% | Population Tubulin-Different-Phenotype (%) [1]: 57.25% and 71.17% | Total Cell Count [1]: 329 and 151 | Population Apoptotic (%) [2]: 46.21% and 25.32% | Population Fragmented Nuclei (%) [2]: 4.14% and 2.88% | Population Healthy Nuclei (%) [2]: 56.8% and 40.29% | Population Hoechst High Intensity Objects (%) [2]: 0% | Population Membrane Permeable-Phenotype (%) [2]: 11.98% and 32.14% | Population Mitochondria Different-Phenotype (%) [2]: 63.54% and 89.29% | Population Mitotic Cells (%) [2]: 53.79% and 74.68% | Population Normal (%) [2]: 100% | Population Pyknosed Nuclei (%) [2]: 39.05% and 56.83% | Population Tubulin-Different-Phenotype (%) [2]: 88.02% and 89.29% | Total Cell Count [2]: 338 and 139 | Population Apoptotic (%) [3]: 47.5% and 39.47% | Population Fragmented Nuclei (%) [3]: 2.74% and 2.58% | Population Healthy Nuclei (%) [3]: 77.31% and 72.9% | Population Hoechst High Intensity Objects (%) [3]: 0% | Population Membrane Permeable-Phenotype (%) [3]: 19.35% and 35.4% | Population Mitotic Cells (%) [3]: 52.5% and 60.53% | Population Normal (%) [3]: 100% | Population Pyknosed Nuclei (%) [3]: 19.95% and 24.52% | Population Tubulin-Different-Phenotype (%) [3]: 32.58% and 69.03% | Total Cell Count [3]: 401 and 155 | Population Apoptotic (%) [4]: 64.9% and 68.09% | Population Fragmented Nuclei (%) [4]: 3.82% and 4.96% | Population Healthy Nuclei (%) [4]: 51.76% and 28.37% | Population Hoechst High Intensity Objects (%) [4]: 0% | Population Membrane Permeable-Phenotype (%) [4]: 9.09% and 12.5% | Population Mitochondria Different-Phenotype (%) [4]: 73.3% and 92.5% | Population Mitotic Cells (%) [4]: 35.1% and 31.91% | Population Normal (%) [4]: 100% | Population Pyknosed Nuclei (%) [4]: 44.41% and 66.67% | Population Tubulin-Different-Phenotype (%) [4]: 88.64% and 90% | Total Cell Count [4]: 340 and 141 | Population Apoptotic (%) [5]: 60.55% and 72.41% | Population Fragmented Nuclei (%) [5]: 2.44% and 3.43% | Population Healthy Nuclei (%) [5]: 79.8% and 63.43% | Population Hoechst High Intensity Objects (%) [5]: 0% | Population Mitotic Cells (%) [5]: 39.45% and 27.59% | Population Normal (%) [5]: 100% | Population Pyknosed Nuclei (%) [5]: 17.75% and 33.14% | Population Apoptotic (%) [6]: 73.29% and 91.21% | Population Fragmented Nuclei (%) [6]: 7.46% and 4.9% | Population Healthy Nuclei (%) [6]: 56.22% and 31.47% | Population Hoechst High Intensity Objects (%) [6]: 0% and 0.69% | Population Membrane Permeable-Phenotype (%) [6]: 5.75% and 15.56% | Population Mitochondria Different-Phenotype (%) [6]: 52.21% and 86.67% | Population Normal (%) [6]: 100% and 99.31% | Population Pyknosed Nuclei (%) [6]: 36.32% and 63.64% | Population Tubulin-Different-Phenotype (%) [6]: 66.37% and 84.44% | Total Cell Count [6]: 402 and 144
